Published values of several laboratories.
Protocols differ between the studies behind these lines.
Cell line: Vero
Read-out: cell growth or viability

Compound | method | tested at | time | endpoint | result
COC(=O)COc1c(Cc2cc(C(C)(C)CC(C)(C)C)cc(-n3nc4ccccc4n3)c2OCC(=O)OC)cc(C(C)(C)CC(C)(C)C)cc1-n1nc2ccccc2n1 | MTT | 10 µM | 48 h | viability | 89.5%
CCCN(CCc1cccs1)[C@H]1CCc2c(O)cccc2C1 | resazurin |  |  | CC50 | 9.48 µM
O=C(Cn1ccnc1[N+](=O)[O-])NCc1ccccc1 | MTT |  |  | CC50 | 142 µM
CN(C)c1ncnc2c1ncn2[C@@H]1O[C@H](CCl)[C@@H](NC(=O)[C@H](CSC(c2ccccc2)c2ccccc2)NC(=O)OC(C)(C)C)[C@H]1O | MTT |  |  | CC50 | > 100 µM
CC1(F)CN(C(=O)Cn2c(=O)c(C(=O)NCc3ccc(Cl)cc3)cc3nc(N4CCNC4=O)cnc32)C1 | CCK-8 |  | 5 days | CC50 | > 40 µM
O=C(NNC(=O)c1cc2ccccc2s1)c1ccc([N+](=O)[O-])o1 | MTT |  | 48 h | CC50 | 75 µM
CO[C@@]12[C@H](COC(N)=O)C3=C(C(=O)C(C)=C(N)C3=O)N1C[C@@H]1N[C@@H]12 | resazurin |  |  | CC50 | 0.39 µM
CN1CCN(c2cnc3c(cc(C(=O)NCc4ccc(Cl)cc4)c(=O)n3CC(=O)N3CC(C)(F)C3)n2)C1=O | CCK-8 |  | 5 days | CC50 | > 40 µM
